# High-throughput results as filed in PubChem.
# TNAP inh noacc: human TNAP enzyme inhibitors, primary screen, biochemical, luminescent, no phosphate acceptor, uHTS | Alkaline phosphatase, tissue-nonspecific isozyme (Homo sapiens), P05186 | purified TNAP, CDP-star luminescence, 30 min | inhibition, % at 20 µM | 200,000 tested, 0.26% active;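 active = tissue-nonspecific alkaline phosphatase inhibition above about 50% at 20 µM in the single-dose screen, limit read from the data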;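 also: 0% = DMSO negative control and 100% = EDTA positive control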
# Target sequence (P05186 whole entry, looked up): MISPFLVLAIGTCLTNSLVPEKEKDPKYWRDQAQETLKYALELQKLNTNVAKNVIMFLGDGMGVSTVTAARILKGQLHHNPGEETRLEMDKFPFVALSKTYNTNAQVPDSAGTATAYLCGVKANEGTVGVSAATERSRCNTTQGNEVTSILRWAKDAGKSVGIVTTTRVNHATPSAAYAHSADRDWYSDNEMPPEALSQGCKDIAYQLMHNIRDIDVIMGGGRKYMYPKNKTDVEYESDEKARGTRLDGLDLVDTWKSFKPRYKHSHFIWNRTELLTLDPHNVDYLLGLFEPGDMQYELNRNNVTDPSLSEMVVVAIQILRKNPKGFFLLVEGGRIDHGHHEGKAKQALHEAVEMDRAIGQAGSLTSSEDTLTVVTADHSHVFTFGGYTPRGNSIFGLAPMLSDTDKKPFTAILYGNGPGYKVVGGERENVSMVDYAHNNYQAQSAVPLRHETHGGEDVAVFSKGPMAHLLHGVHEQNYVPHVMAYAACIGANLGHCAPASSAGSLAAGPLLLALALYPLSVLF
# bCat KO growth: primary screen for growth suppressors in beta-catenin knockout HCT116 cells (colon tumor, human); HCT116 beta-catenin knockout viability, CellTiter-Glo, 60 h; hits give low values; viability, % at 10 µM; 140,000 tested, 1.5% active; AID 818, 2007;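 active = viability at or under a set limit, the compound median less 4 SD, cut at about 6% in these data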;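 also: 0% = Hyamine 1622 control at 20 µM and 100% = untreated cell control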
# PTEN del growth: growth suppression of PTEN-null HCT116, primary screen, cell-based, CellTiter-Glo; viability, % at 10 µM; 140,000 tested, 1.2% active; HCT116 PTEN-null viability, 60 h; hits give low values; AID 827, 2007;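 active = viability at or below a set limit, 4 SD under the median of all tested compounds, cut at about 3.7% in these data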;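 also: PTEN knockout HCT116 line with beta catenin targeted HCT116 as companion control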
# L major viab: Leishmania major promastigote growth inhibition, primary screen; Leishmania major promastigotes, resazurin fluorescence viability; inhibition, % at 10 µM; 200,000 tested, 9% active; in the data active = inhibition above about 50%;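 also: promastigotes grown with compound for 44 hours at 28 °C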
# TNAP inh hi DEA: human TNAP enzyme inhibitors, primary screen, biochemical, luminescent, high phosphate acceptor level, uHTS; purified TNAP, CDP-star luminescence, 1 M DEA; 200,000 tested, 0.03% active; Alkaline phosphatase, tissue-nonspecific isozyme (Homo sapiens), P05186; AID 1135, 2008; inhibition, % at 20 µM;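 active = over 50% inhibition of tissue-nonspecific alkaline phosphatase at 20 µM in the single-dose screen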;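 also: plate controls were DMSO wells for no effect and EDTA-quenched wells as full inhibition for full effect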
# TNAP act hiacc: TNAP activators at high phosphate acceptor level, primary screen, biochemical, luminescence, uHTS. purified TNAP, CDP-star luminescence, 1 M DEA, 30 min; hits give high values; 0 = EDTA background, 1 = DMSO-only activity. activation factor at 20 µM. 200,000 tested, under 10 active. AID 1136, 2008;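 active = activation factor at least 2 at 20 µM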
#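 Test system – human TNAP · Doses – 20 µM single point · Incubation – 30 min, room temperature · Signal – luminescent substrate turnover signal · Read-out basis – activation factor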
# Active calls of the source: *; · = no result shown. This is a sample that favours compounds with a hit; in the whole collection about 9.6% have one here.
SMILES,TNAP inh noacc,bCat KO growth,PTEN del growth,L major viab,TNAP inh hi DEA,TNAP act hiacc
O=C(Nc1sc2c(c1-c1nc3ccccc3[nH]1)CCCC2)C1CCCC1,-12,74,72,88*,-7,1.1
COc1ccc(C(=O)CSc2nnc(-c3ccco3)n2C)cc1,-11,94,100,11,-3,1
CC(C)CCNC(=S)Nc1ccccn1,-3,75,81,68*,-5,1.1
CC1CCCCN1C(=S)Nc1ccc(OC(F)F)cc1 (stereo unspecified),-3,92,95,0,1,1
CCCCCn1c(=O)c2ccccc2n2c(CCl)nnc12,0,·,·,87*,-2,1
Cc1cccc(C)c1NS(=O)(=O)c1ccc(NC(=O)c2ccc(Cl)c([N+](=O)[O-])c2)cc1,-2,1.9*,3.3*,2,-3,1
CC(C)(C)C1CCC2(CC1)NC(=S)N(c1ccccc1)N2 (stereo unspecified),3,88,91,58*,-3,1
S=C(NCCCc1ccccc1)Nc1ccccc1Cl,19,91,92,17,-3,1
COc1ccccc1N1C(=O)C2C(c3ccccc3F)NN(C(=O)c3ccc(C)cc3)C2C1=O (stereo unspecified),-4,103,98,-5,0,1
Oc1ccc(Br)cc1-c1cc(-c2ccc(Cl)cc2)n[nH]1,-4,3.7*,3.3*,-2,-2,1
COc1ccc(C)cc1NC(=O)CCCN1C(=S)NC(C)(C)CC1C (stereo unspecified),-3,100,86,-3,8,0.9
COCC(C)Nc1nc(C)c(C(C)=O)s1 (stereo unspecified),-10,·,·,-4,-6,1.1
COc1ccc(CN2CCCC(CNC(=O)c3ccc(F)cc3)C2)c(F)c1 (stereo unspecified),-6,·,·,89*,-6,1.1
Cc1ccc(-n2c(C)c3c(C)nnc(C)c3c2C)cc1N,-14,·,·,6,-5,1
CCN(Cc1ccccc1)S(=O)(=O)c1cc(C(=O)c2c(N)n(C)c(=O)n(C)c2=O)ccc1OC,-7,·,·,-6,-5,1
CS(=O)(=O)Nc1ccc(C2=NN(S(=O)(=O)c3ccccc3)C(c3cccs3)C2)cc1 (stereo unspecified),11,·,·,15,1,1
O=C(CC(NC(=O)c1ccccc1Cl)c1ccccc1)Nc1ccc2c(c1)OCO2 (stereo unspecified),-26,95,89,100*,-6,1.1
COc1cccc(CC(NC(C)=O)C(=O)NC2CCN(S(=O)(=O)c3ccc(F)cc3)CC2)c1OC (stereo unspecified),-2,·,·,-4,0,1
COc1ccc(C2NC(=S)N(c3ccccc3)C(C)=C2C(=O)Nc2ccccc2)cc1 (stereo unspecified),-9,85,96,100*,-4,1
N#Cc1c(-c2ccc(Br)cc2)cc(-c2cccnc2)nc1N,-8,104,91,4,-1,1
O=C(COc1ccc(Cl)cc1)NCCN1CCCCC1,-10,·,·,24,-2,1
Cc1ccc(C(=O)N/C(=C\c2ccc(-c3cccc([N+](=O)[O-])c3)o2)C(=O)NC(C)(C)C)cc1,6,76,63,11,6,0.9
C=C(C)CNC(=S)N=Nc1c(O)[nH]c2ccc([N+](=O)[O-])cc12,-71,·,·,78*,13,0.9
CC(=O)Nc1cccc(NC(=S)Nc2ccc(F)cc2F)c1,-3,·,·,1,0,1
CCOc1ccc(-c2nc3scc(-c4cccs4)c3c(=O)[nH]2)cc1,11,·,·,-4,-2,1
SMILES,TNAP inh noacc,bCat KO growth,PTEN del growth,L major viab,TNAP inh hi DEA,TNAP act hiacc
O=c1[nH]c(=S)[nH]c2sccc12,-12,·,·,-13,-8,1.1
Nc1nc(N)c(Cc2ccc(Cl)cc2Cl)c(N)n1,2,·,·,64*,-4,1
COc1ccccc1OCC(=O)OCC(=O)Nc1sccc1C(N)=O,-12,101,102,53*,2,1
CCN1CCN(c2nc(Nc3ccc(C)c(C)c3)nc(N)c2[N+](=O)[O-])CC1,-5,62,56,4,0,1
Cn1ccnc1C1CCCCN1Cc1nc(Cc2cccc(C(F)(F)F)c2)no1 (stereo unspecified),-6,·,·,66*,-6,1.1
O=[N+]([O-])c1ccc(NCCNCCOc2nonc2-c2ccccc2)c([N+](=O)[O-])c1,-3,·,·,11,4,1
CCCCn1nc2cc(C(=O)NCCCCc3ccccc3)ccc2c1OCC,-12,89,79,73*,-5,1.1
Cc1ccnc(N=Cc2c(O)ccc3oc4c(c23)CCCC4)c1,-15,91,83,90*,4,1
O=C(Cn1nnc(-c2ccccc2)n1)N1CCN(S(=O)(=O)c2ccc(Cl)cc2)CC1,-9,90,71,37,-4,1
COc1cc(SC#N)ccc1N=Cc1c(C)[nH]n(-c2ccc(C)cc2C)c1=O,-12,80,77,56*,0,1
Cc1ccc(C(=O)NCC(=O)OCC(=O)c2ccc3c(c2)NC(=O)CO3)cc1,-7,·,·,-7,-2,1
O=C(N1CCN(c2cccc(Cl)c2)CC1)C1(S(=O)(=O)c2ccc(Cl)cc2)CC1,-4,79,75,99*,-6,1.1
Clc1cccc(CN2CCN(Cc3nc(CCc4ccccc4)no3)CC2)c1,-4,·,·,64*,-8,1.1
CC1=NN(c2cccc(C(=O)O)c2)C(=O)/C1=C\C=C\c1ccco1,23,53,54,27,3,1
OC(CNCCC(c1ccccc1)c1ccccc1)COc1ccccc1 (stereo unspecified),-10,·,·,43,-5,1.1
O=[N+]([O-])c1cnn(-c2nc(-c3cccs3)cc(C(F)(F)F)n2)c1,-19,·,·,-14,-7,1.1
COc1cc(/C=N/N2CCOCC2)ccc1OCc1ccc(Cl)cc1,-4,·,·,-11,-8,1.1
COc1ccccc1NC(=O)COC(=O)c1ccc2c(c1)nc(C)n2-c1ccccc1,-21,88,95,57*,-6,1.1
Oc1ccc(N=Nc2n[nH]c(-c3ccc(Br)cc3)n2)cc1,75*,55,30,49,44,0.6
Nc1c(S(=O)(=O)c2ccccc2)c2nc3ccccc3nc2n1CCN1CCOCC1,-6,102,93,6,-2,1
